Measured values reported in ChEMBL document CHEMBL5705902, “Role of G Protein-Coupled Receptor Kinases 2 and 3 in μ-Opioid Receptor Desensitization and Internalization” (Mol Pharmacol, 2015).
Calls of active or inactive are those of the source. No cut-off for these calls is given here.

Assays:
[1] = molecular target: Mitogen-activated protein kinase 1 (Homo sapiens) (UniProt P28482); test: Inhibition of human ERK2 assessed as remaining activity at 1 uM in presence of 32ATP relative to control
Method in brief: (§1)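 Express panel of 52 purified human kinases run in vitro. Kinase activity was measured directly by a radioactive filter-binding assay with ³²ATP, at ATP levels at or below each kinase's calculated Km for ATP. The compound was tested at 1 μM. Each assay was run in duplicate, and activity is given as the mean percentage (with S.D.) of activity without inhibitor.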

[2] = molecular target: G protein-coupled receptor kinase 5 (Bos taurus) (UniProt P43249); test: Inhibition of C-terminal truncations tagged bovine GRK5 at 125 uM in the presence of ATP
[3] = molecular target: Mu-type opioid receptor (Rattus norvegicus) (UniProt P33535); test: Inhibition of HA-tagged rat MOPr stably expressing in HEK293 cells assessed as increase in ERK1/2 phosphorylation level at 30 uM preincubated for 30 mins by westernblot analysis; format: functional, cell-based
Method in brief: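 HEK 293 cells stably expressing HA-tagged rat MOPr were grown to 90% confluence and serum-starved 24 h. Inhibitor was added for 30 min, then DAMGO 10 μM for 5 min. pERK1/2 was measured by Western blot with ECL detection. Densitometry was done in duplicate, normalized to total ERK1/2 and expressed as % of maximal DAMGO response; n = 4.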
Target sequence in this assay (P33535 whole entry): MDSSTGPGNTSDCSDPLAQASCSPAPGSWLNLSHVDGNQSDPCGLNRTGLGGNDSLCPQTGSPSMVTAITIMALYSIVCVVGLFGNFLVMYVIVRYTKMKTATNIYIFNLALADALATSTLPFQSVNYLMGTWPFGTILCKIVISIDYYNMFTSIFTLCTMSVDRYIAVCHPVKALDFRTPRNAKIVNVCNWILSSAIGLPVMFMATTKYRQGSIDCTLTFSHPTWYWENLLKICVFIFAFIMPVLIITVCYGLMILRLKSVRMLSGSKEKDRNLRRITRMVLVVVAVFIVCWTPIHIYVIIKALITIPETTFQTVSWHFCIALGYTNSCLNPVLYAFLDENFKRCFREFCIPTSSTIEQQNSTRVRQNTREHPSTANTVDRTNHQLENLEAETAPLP

[4] = molecular target: Mu-type opioid receptor (Rattus norvegicus) (UniProt P33535); test: Inhibition of HA-tagged rat MOPr in HEK293 cells assessed as DAMGO induced MOPr phosphorylation at Ser375 level at 3 uM preincubated for 30 mins by western blot analysis; format: functional, cell-based
Method in brief: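 Serum-starved HEK 293 cells stably expressing HA-rat MOPr were pretreated with inhibitor for 30 min, then DAMGO 10 μM for 5 min. Receptor was enriched on WGA-agarose overnight at 4°C and blotted for pSer375. Densitometry was done in duplicate and normalized to total HA-MOPr; n = 3.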
Target sequence in this assay (P33535 whole entry): as above

Homo sapiens = species on record: Homo sapiens; test: Inhibition of human AMPK assessed as remaining activity at 1 uM in presence of 32ATP relative to control
Method in brief: (§2)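 Express screen of 52 purified human kinases run as a radioactive filter-binding assay with 32ATP, at 1 μM inhibitor. ATP was at or below each kinase's calculated Km. Activity is given as percent of the activity without inhibitor. Run in duplicate; mean with S.D.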

[5] = molecular target: Mu-type opioid receptor (Rattus norvegicus) (UniProt P33535); test: Inhibition of MOPr desensitization (unknown origin) assessed as DAMGO induced loss of functional receptor at 30 uM incubated for 15 mins relative to control
Target sequence in this assay (P33535 whole entry, looked up): as the sequence (P33535 whole entry) above

[6] = molecular target: Mu-type opioid receptor (Rattus norvegicus) (UniProt P33535); test: Inhibition of MOPr desensitization in wistar rat LC neuron cells assessed as reduction in the morphine induced desensitization at 30 uM incubated for 15 mins; format: functional, cell-based
Target sequence in this assay (P33535 whole entry): as above

[7] = molecular target: Casein kinase 2 (Homo sapiens) (UniProt P67870+P68400+P19784+Q8NEV1); test: Inhibition of human CK2 assessed as remaining activity at 1 uM in presence of 32ATP relative to control; format: protein assay; method in brief: as §2
[8] = molecular target: Serine/threonine-protein kinase N2 (Homo sapiens) (UniProt Q16513); test: Inhibition of human PRK2 assessed as remaining activity at 1 uM in presence of 32ATP relative to control; method in brief: as §1
[9] = molecular target: Calcium/calmodulin-dependent protein kinase type 1 (Homo sapiens) (UniProt Q14012); test: Inhibition of human CAMK1 assessed as remaining activity at 1 uM in presence of 32ATP relative to control; method in brief: as §2
[10] = molecular target: Aurora kinase B (Homo sapiens) (UniProt Q96GD4); test: Inhibition of human Aurora B assessed as remaining activity at 1 uM in presence of 32ATP relative to control; method in brief: as §2
[11] = molecular target: Serine/threonine-protein kinase D1 (Homo sapiens) (UniProt Q15139); test: Inhibition of human PKD1 assessed as remaining activity at 1 uM in presence of 32ATP relative to control; method in brief: as §1
[12] = molecular target: Beta-2 adrenergic receptor (Bos taurus) (UniProt Q28044); test: Inhibition of bovine beta2-adrenoceptor desensitization in HEK293 cell; format: cell-based; details: dose 3-30 µM
Chain of Beta-2 adrenergic receptor (Bos taurus) (Q28044 whole entry, looked up): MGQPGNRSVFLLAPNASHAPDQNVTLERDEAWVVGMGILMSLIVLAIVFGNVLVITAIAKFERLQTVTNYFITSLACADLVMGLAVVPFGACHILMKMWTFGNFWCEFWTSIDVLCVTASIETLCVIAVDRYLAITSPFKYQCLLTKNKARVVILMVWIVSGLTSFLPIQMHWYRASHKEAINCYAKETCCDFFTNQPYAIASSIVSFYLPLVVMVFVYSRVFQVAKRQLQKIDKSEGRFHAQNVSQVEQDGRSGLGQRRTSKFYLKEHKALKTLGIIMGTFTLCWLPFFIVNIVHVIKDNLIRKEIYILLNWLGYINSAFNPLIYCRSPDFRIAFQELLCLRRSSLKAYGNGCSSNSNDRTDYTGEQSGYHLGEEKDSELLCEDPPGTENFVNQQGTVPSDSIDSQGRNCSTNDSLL

Chain of Serine/threonine-protein kinase N2 (Homo sapiens) (Q16513 whole entry, looked up): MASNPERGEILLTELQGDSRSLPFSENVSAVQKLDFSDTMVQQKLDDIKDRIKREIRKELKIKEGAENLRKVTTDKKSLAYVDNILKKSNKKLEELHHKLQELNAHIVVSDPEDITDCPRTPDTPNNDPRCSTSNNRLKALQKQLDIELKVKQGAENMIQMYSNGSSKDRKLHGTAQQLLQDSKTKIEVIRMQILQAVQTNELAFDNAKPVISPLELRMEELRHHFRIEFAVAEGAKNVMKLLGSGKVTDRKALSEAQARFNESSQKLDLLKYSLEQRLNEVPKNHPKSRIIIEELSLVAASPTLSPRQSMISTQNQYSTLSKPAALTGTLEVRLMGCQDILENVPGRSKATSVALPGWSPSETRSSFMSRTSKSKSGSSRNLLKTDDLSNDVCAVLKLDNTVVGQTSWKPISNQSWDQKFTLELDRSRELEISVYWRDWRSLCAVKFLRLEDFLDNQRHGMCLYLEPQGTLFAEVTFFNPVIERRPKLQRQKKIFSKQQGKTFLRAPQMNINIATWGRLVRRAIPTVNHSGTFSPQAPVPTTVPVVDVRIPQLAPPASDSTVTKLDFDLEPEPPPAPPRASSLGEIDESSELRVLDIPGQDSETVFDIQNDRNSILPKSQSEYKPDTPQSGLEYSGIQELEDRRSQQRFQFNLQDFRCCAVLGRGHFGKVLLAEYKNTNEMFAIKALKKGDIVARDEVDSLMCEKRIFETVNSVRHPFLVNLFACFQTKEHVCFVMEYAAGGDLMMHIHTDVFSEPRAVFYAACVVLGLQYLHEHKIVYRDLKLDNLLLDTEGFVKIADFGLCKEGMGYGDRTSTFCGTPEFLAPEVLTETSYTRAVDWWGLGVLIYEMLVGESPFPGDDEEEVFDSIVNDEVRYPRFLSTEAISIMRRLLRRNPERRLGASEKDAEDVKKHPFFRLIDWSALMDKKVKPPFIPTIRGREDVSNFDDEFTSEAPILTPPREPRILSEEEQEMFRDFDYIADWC
Chain of Calcium/calmodulin-dependent protein kinase type 1 (Homo sapiens) (Q14012 whole entry, looked up): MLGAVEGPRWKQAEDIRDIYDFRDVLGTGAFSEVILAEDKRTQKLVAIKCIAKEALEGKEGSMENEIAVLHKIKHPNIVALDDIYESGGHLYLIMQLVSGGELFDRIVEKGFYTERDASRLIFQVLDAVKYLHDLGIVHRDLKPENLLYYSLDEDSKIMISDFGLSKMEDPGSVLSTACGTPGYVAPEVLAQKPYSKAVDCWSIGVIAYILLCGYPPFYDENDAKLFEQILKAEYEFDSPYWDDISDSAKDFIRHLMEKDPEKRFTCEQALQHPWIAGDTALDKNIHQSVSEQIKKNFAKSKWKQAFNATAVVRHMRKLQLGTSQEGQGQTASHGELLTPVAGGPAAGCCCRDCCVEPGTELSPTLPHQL
Chain of Serine/threonine-protein kinase D1 (Homo sapiens) (Q15139 whole entry): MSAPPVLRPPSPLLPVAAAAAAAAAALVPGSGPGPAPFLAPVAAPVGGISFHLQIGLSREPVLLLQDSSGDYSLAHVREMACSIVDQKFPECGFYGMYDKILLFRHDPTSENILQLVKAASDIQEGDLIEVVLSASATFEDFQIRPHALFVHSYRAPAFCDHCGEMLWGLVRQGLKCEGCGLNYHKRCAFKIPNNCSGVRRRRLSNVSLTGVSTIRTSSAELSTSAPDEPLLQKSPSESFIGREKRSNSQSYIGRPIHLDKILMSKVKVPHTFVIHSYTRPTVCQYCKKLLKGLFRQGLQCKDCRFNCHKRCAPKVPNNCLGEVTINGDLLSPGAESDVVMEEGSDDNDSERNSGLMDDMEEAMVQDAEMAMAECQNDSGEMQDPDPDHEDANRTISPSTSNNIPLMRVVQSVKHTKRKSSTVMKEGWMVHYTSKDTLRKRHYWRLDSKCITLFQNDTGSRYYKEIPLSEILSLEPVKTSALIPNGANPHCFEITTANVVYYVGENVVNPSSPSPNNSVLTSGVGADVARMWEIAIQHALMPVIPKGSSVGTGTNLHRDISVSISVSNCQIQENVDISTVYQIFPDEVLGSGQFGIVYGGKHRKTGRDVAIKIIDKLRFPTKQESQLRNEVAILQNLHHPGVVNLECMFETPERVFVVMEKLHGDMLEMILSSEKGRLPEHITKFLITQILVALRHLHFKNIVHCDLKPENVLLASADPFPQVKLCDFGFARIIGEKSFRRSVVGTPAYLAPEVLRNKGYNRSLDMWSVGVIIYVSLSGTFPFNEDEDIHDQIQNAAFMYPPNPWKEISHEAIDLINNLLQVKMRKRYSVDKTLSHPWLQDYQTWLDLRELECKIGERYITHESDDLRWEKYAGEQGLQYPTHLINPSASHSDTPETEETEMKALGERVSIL
Chain of G protein-coupled receptor kinase 5 (Bos taurus) (P43249 whole entry, the tested form may be a part): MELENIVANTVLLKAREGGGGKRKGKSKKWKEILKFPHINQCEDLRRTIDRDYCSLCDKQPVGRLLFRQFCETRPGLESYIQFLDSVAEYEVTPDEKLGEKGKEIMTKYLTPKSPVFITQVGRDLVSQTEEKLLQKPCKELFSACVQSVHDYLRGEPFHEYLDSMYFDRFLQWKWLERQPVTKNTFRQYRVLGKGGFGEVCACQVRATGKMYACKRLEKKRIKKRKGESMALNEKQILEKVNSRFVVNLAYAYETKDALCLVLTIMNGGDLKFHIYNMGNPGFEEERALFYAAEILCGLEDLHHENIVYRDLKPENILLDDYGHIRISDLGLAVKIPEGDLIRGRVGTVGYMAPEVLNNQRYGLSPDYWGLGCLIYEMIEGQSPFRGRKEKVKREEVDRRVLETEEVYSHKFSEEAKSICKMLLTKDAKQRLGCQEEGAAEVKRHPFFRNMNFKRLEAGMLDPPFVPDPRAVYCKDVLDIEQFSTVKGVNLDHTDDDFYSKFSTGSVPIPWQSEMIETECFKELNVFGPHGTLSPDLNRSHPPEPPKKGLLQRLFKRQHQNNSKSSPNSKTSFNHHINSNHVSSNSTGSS
Chain of Mitogen-activated protein kinase 1 (Homo sapiens) (P28482 whole entry): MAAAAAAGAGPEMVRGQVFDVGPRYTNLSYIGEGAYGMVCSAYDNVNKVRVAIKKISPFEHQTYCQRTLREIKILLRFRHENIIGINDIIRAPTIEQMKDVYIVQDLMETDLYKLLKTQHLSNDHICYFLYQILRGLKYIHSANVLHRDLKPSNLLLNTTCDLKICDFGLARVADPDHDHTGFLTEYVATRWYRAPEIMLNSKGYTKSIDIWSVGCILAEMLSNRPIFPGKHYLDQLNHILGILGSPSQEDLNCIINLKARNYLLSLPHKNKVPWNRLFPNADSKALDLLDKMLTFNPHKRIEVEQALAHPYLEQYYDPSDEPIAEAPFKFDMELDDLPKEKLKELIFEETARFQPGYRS
Chain of Aurora kinase B (Homo sapiens) (Q96GD4 whole entry): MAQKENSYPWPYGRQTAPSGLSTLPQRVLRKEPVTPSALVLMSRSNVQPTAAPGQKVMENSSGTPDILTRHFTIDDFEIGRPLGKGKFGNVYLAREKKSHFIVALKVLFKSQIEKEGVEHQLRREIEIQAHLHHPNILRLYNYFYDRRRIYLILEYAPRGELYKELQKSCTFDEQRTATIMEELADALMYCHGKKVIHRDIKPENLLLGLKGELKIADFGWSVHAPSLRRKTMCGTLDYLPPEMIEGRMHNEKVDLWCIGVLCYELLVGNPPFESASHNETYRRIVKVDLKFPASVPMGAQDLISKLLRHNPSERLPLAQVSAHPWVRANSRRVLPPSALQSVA

Cn1c(CNc2cccc(C(=O)NCc3ccccc3C(F)(F)F)c2)nnc1-c1ccncc1
Activity [1]: 81% | inhibition [2]: inactive | inhibition [3]: Active | inhibition [4]: Active | Activity (Homo sapiens): 82% | inhibition [5]: 59% | inhibition [6]: Active | Activity [7]: 106% | Activity [8]: 7% | Activity [9]: 101% | Activity [10]: 92% | Activity [11]: 65% | inhibition [12]: Dose-Dependent Effect
